Data: ChEMBL document CHEMBL4325870, “Synthesis and biological evaluation of 3-aryl-quinolin derivatives as anti-breast cancer agents targeting ERα and VEGFR-2” (Eur J Med Chem, 2019)
Activity calls are given as the source filed them. The rule behind the calls is not given here.

Assays:
[1] = system: Ishikawa; test: Antiproliferative activity against human Ishikawa cells after 48 hrs by MTT assay; assay type: functional
Method in brief: (§1)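 Cells kept in RPMI1640 with 10% FBS and penicillin/streptomycin at 37 °C, 5% CO2. Seeded at 1 x 10^5/mL, grown 24 h, then exposed to compound-containing medium for 48 h; controls received 1% DMSO medium. MTT (5 mg/mL) added for 4 h in the dark, formazan dissolved in DMSO, absorbance read. Value is concentration giving 50% growth inhibition.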

[2] = system: HUVEC; test: Antiproliferative activity against HUVEC after 48 hrs by MTT assay; assay type: functional, cell-based; settings: Homo sapiens; method in brief: as §1
[3] = target: Vascular endothelial growth factor receptor 2 (Homo sapiens, UniProt P35968)
[4] = system: MCF7; test: Antiproliferative activity against human MCF7 cells after 48 hrs by MTT assay; assay type: functional, cell-based; settings: MCF7, 48 h; method in brief: as §1
[5] = system: Ishikawa; test: Stimulation of cell proliferation in human Ishikawa cells at 1 to 10 uM after 48 hrs by MTT assay; assay type: ADME, cell-based
Method in brief: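 Ishikawa endometrial cells in RPMI1640 with 10% FBS, seeded at 1 x 10^5/mL, exposed 48 h to compound at 1 μM or 10 μM, then read by MTT assay (5 mg/mL MTT, 4 h, dark, DMSO solubilisation, absorbance).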

[6] = system: MCF7; test: Antimigratory activity in human MCF7 cells assessed as inhibition of wound healing at 1.25 uM after 8 to 48 hrs by phase contrast microscopic analysis; assay type: functional, cell-based
Method in brief: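 Wound-healing assay: MCF-7 monolayers grown to full confluence in 24-well plates, scratched with a tip, washed twice with PBS, then given serum-free 1640 medium with or without compound at 1.25 μM. Wound closure photographed by phase-contrast microscopy (100×) at 8, 16, 24/48 h; migration rate quantified from images.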

[7] = system: MCF7; test: Effect on progesterone receptor mRNA expression in non-stimulated human MCF7 cells at 1 uM by SYBR green dye based RT-PCR analysis; assay type: ADME, cell-based; settings: mcf7, 1 µM
Method in brief: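 Real-time PCR on MCF-7 cells given compound at 1 μM alone, without estradiol. Amplification: 95 °C 2 min, then 40 cycles of 95 °C 10 s, 60 °C 30 s, 95 °C 10 s. PgR mRNA normalised to GAPDH by the ΔΔCT method; mean ± SD, n=3.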

[8] = target: T1, Estrogen receptor (Homo sapiens, UniProt P03372); test: Displacement of fluorescent estrogen ligand from recombinant human full length untagged ERalpha expressed in Spodoptera frugiperda insect cells measured after 2 hrs by fluorescence polarization assay
T1 sequence (P03372 whole entry): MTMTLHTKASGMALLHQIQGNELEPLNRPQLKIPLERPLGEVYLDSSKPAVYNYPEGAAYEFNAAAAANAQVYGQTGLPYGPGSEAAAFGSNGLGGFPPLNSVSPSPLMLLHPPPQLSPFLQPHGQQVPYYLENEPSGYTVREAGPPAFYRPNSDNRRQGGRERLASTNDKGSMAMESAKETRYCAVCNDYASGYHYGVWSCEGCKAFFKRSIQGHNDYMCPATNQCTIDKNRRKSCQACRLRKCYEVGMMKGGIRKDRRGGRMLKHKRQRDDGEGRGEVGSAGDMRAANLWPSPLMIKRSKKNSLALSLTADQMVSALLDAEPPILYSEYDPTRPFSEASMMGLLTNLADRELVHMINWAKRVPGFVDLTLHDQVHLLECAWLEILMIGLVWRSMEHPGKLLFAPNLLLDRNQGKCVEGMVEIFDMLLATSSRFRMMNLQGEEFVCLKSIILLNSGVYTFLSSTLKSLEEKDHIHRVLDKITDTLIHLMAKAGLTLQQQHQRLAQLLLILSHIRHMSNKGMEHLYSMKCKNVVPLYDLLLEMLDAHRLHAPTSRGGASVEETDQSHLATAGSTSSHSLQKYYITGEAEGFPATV

[9] = system: MCF7; test: Cell cycle arrest in human MCF7 cells assessed as accumulation at G2 phase at 1.25 uM after 24 hrs by propidium iodide staining based flow cytometry (reference value: 31.48%); assay type: functional
Method in brief: (§2)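 MCF-7 cells exposed to 1.25 μM compound or DMSO vehicle for 12 h and 24 h. Cells washed in ice-cold PBS, pelleted, fixed in ice-cold 70% ethanol, RNase-treated (0.1 mg/mL), stained with propidium iodide, and analysed by flow cytometry for G1, S and G2 phase distribution.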

[10] = system: MCF7; test: Cell cycle arrest in human MCF7 cells assessed as accumulation at G1 phase at 1.25 uM after 24 hrs by propidium iodide staining based flow cytometry (reference value: 46.25%); assay type: functional; method in brief: as §2
[11] = system: MCF7; test: Cell cycle arrest in human MCF7 cells assessed as accumulation at S phase at 1.25 uM after 24 hrs by propidium iodide staining based flow cytometry (reference value: 18.93%); assay type: functional; method in brief: as §2
[12] = system: MCF7; test: Cell cycle arrest in human MCF7 cells assessed as accumulation at G1 phase at 1.25 uM after 12 hrs by propidium iodide staining based flow cytometry (reference value: 46.25%); assay type: functional; method in brief: as §2
[13] = system: MCF7; test: Cell cycle arrest in human MCF7 cells assessed as accumulation at G2 phase at 1.25 uM after 12 hrs by propidium iodide staining based flow cytometry (reference value: 31.48%); assay type: functional; method in brief: as §2
[14] = system: MCF7; test: Cell cycle arrest in human MCF7 cells assessed as accumulation at S phase at 1.25 uM after 12 hrs by propidium iodide staining based flow cytometry (reference value: 18.93%); assay type: functional; method in brief: as §2

Sequence of Vascular endothelial growth factor receptor 2 (P35968 whole entry): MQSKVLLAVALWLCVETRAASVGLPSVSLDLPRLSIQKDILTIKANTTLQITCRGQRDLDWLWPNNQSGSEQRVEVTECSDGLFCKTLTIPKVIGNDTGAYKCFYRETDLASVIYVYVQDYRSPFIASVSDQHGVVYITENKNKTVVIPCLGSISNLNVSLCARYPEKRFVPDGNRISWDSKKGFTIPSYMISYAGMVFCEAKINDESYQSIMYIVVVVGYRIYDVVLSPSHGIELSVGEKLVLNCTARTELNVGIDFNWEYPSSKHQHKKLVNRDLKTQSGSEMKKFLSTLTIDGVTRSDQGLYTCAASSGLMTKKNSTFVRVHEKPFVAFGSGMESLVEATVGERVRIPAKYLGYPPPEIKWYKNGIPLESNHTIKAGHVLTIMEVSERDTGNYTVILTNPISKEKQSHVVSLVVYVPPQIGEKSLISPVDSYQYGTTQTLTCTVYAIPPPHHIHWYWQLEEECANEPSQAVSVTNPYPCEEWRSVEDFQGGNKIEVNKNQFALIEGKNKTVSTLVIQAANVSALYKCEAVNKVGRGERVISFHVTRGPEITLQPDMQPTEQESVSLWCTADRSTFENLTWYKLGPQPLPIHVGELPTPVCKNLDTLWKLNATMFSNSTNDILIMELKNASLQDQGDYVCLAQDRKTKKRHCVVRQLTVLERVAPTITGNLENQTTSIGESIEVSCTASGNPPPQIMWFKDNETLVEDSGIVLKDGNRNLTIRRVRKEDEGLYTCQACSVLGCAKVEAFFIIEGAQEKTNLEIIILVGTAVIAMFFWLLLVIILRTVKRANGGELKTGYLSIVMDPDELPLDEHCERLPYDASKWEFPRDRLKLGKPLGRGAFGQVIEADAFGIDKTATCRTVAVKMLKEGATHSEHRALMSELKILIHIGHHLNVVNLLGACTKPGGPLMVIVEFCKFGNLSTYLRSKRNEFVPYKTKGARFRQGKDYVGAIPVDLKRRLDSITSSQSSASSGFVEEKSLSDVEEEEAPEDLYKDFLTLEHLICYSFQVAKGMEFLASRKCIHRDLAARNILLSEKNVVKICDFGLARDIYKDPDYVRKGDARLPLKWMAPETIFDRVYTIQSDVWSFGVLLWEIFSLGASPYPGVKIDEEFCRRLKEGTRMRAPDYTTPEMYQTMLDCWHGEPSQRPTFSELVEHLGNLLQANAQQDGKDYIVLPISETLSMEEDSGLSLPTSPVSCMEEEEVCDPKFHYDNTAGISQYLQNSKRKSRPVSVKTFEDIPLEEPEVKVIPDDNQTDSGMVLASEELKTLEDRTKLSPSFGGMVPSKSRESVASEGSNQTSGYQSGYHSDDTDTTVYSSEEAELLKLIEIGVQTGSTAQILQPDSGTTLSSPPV

SMILES: COc1ccc(-c2cc3ccc(OC)cc3nc2Nc2ccc(NC(=O)CN3CCCC3)cc2)cc1
- Activity [1]: 8.2 µM
- IC50 [2]: 8.6 µM
- IC50 [3]: 0.125 µM
- IC50 [4]: 6.6 µM

SMILES: O=C(c1ccc(OCCN2CCCCC2)cc1)c1c(-c2ccc(O)cc2)sc2cc(O)ccc12 [RALOXIFENE]
- Activity [5]: Toxic
- Activity [1]: >50 µM
- IC50 [4]: 12.5 µM

SMILES: CCN(CC)CCNC(=O)c1c(C)[nH]c(/C=C2\C(=O)Nc3ccc(F)cc32)c1C [SUNITINIB]
- Activity [1]: 14.3 µM
- inhibition [6]: Active
- IC50 [2]: 3.2 µM

SMILES: CCN(CC)CC(=O)Nc1ccc(Nc2nc3ccc(OC)cc3cc2-c2ccc(OC)cc2)cc1
- Activity [1]: >50 µM
- IC50 [2]: 45.6 µM
- IC50 [3]: 0.081 µM
- IC50 [4]: > 50 µM

SMILES: CC/C(=C(\c1ccccc1)c1ccc(OCCN(C)C)cc1)c1ccccc1 [TAMOXIFEN]
- Activity [5]: Toxic
- Activity [1]: >50 µM
- IC50 [4]: 16.7 µM
- Activity [7]: Non-Toxic

SMILES: COc1ccc(-c2cc3cc(OC)ccc3nc2Nc2ccc(NC(=O)CN3CCOCC3)cc2)cc1
- Activity [1]: >50 µM
- IC50 [2]: > 50 µM
- IC50 [3]: 0.117 µM
- IC50 [4]: > 50 µM

SMILES: COc1ccc(-c2cc3ccc(OC)cc3nc2Nc2ccc(NC(=O)CN3CCCCC3)cc2)cc1
- Activity [1]: >50 µM
- IC50 [2]: 23.5 µM
- IC50 [3]: 0.079 µM
- IC50 [4]: 47.9 µM

SMILES: COc1ccc(-c2cc3cc(OC)ccc3nc2Nc2ccc(NC(=O)CN(C)C)cc2)cc1
- Activity [1]: >50 µM
- IC50 [2]: 22.2 µM
- IC50 [3]: 0.109 µM
- IC50 [4]: 39.5 µM

SMILES: COc1ccc(-c2cc3ccc(OC)cc3nc2Nc2ccc(NC(=O)CN3CCOCC3)cc2)cc1
- Activity [1]: >50 µM
- IC50 [2]: 9.1 µM
- IC50 [3]: 0.11 µM
- IC50 [4]: > 50 µM

SMILES: CCN(CC)CC(=O)Nc1ccc(Nc2nc3cc(OC)ccc3cc2-c2ccc(OC)cc2)cc1
- Activity [1]: 21.4 µM
- IC50 [2]: 14 µM
- IC50 [3]: 0.101 µM
- IC50 [4]: 17.3 µM

SMILES: COc1ccc(-c2cc3cc(OC)ccc3nc2Nc2ccc(NC(=O)CN3CCN(C)CC3)cc2)cc1
- IC50 [8]: 1.78 µM
- Activity [9]: 20.43%
- Activity [10]: 54.63%
- Activity [5]: Non-Toxic
- Activity [11]: 22.39%
- Activity [1]: 1.8 µM
- IC50 [2]: 7.4 µM
- Activity [12]: 51.18%
- IC50 [3]: 0.086 µM
- IC50 [4]: 1.8 µM
- Activity [7]: Non-Toxic
- Activity [13]: 28.82%
- Activity [14]: 18.78%

SMILES: COc1ccc(-c2cc3cc(OC)ccc3nc2Nc2ccc(NC(=O)CN3CCCC3)cc2)cc1
- Activity [1]: 10.3 µM
- IC50 [2]: 13.1 µM
- IC50 [3]: 0.131 µM
- IC50 [4]: 7.29 µM

SMILES: COc1ccc(-c2cc3ccc(OC)cc3nc2Nc2ccc(NC(=O)CN3CCN(C)CC3)cc2)cc1
- IC50 [8]: 2.33 µM
- Activity [5]: Non-Toxic
- Activity [1]: 3.8 µM
- IC50 [2]: 7.4 µM
- IC50 [3]: 0.104 µM
- IC50 [4]: 2.8 µM

SMILES: COc1ccc(-c2cc3cc(OC)ccc3nc2Nc2ccc(NC(=O)CN3CCCCC3)cc2)cc1
- Activity [1]: >50 µM
- IC50 [2]: > 50 µM
- IC50 [3]: 0.08 µM
- IC50 [4]: > 50 µM

SMILES: COc1ccc(-c2cc3ccc(OC)cc3nc2Nc2ccc(NC(=O)CN(C)C)cc2)cc1
- Activity [1]: 8.4 µM
- IC50 [2]: 9.2 µM
- IC50 [3]: 0.114 µM
- IC50 [4]: 9.6 µM
